In publication PMC3026963 (The Biochemical journal, 2010):

Assays:
CK2α catalytic subunit = CK2α catalytic subunit (Homo sapiens, UniProt P68400); assay: In vitro phosphorylation assay of CK2α with peptide substrate RRRADDSDDDDD; format: biochemical
Method in brief: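 Activity is expressed as % of no-peptide control, as the mean of at least three independent experiments. Full-length murine NBD1ΔF508 (389–673) tests were run at 350 μM ATP.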

CK2 holoenzyme = CK2 holoenzyme activity towards protein and peptide substrates; format: biochemical, human; settings: results not shown
Method in brief: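 Recombinant human CK2α and CK2β expressed in E. coli; holoenzyme formed by pre-incubating CK2α with 10-fold molar excess of CK2β. Radiolabel incorporation was measured; at least three independent experiments were averaged.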

Sequence of CK2α catalytic subunit (P68400 whole entry): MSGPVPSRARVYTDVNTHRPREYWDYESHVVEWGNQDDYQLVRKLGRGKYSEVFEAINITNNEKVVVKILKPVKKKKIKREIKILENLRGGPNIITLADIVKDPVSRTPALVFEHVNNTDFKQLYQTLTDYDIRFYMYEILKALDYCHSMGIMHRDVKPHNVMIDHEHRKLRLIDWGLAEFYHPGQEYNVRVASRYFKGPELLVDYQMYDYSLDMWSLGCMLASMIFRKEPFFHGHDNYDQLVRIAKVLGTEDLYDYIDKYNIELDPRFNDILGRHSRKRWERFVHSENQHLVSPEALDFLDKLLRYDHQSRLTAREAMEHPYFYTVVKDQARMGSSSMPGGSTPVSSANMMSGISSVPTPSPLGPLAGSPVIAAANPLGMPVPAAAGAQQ

inhibition of CK2α by the full-length protein (CK2α catalytic subunit; concentration raised up to 20 μM, results not shown): no significant inhibition
effect on CK2 holoenzyme (CK2 holoenzyme): no appreciable effect
B1: NBD1ΔF508: purified ΔF508 mutated recombinant murine NBD1 (nucleotide-binding domain 1 of CFTR; sequence 389–673) (protein)
chain: TTGIIMENVTAFWEEGFGELLEKVQQSNGDRKHSSDENNVSFSHLCLVGNPVLKNINLNIEKGEMLAITGSTGSGKTSLLMLILGELEASEGIIKHSGRVSFCSQFSWIMPGTIKENIIGVSYDEYRYKSVVKACQLQQDITKFAEQDNTVLGEGGVTLSGGQRARISLARAVYKDADLYLLDSPFGYLDVFTEEQVFESCVCKLMANKTRILVTSKMEHLRKADKILILHQGSSYFYGTFSELQSLRPDFSSKLMGYDTFDQFTEERRSSILTETLRRFSVDD
effect on inhibition of CK2α by the ΔF508 peptide (CK2α catalytic subunit; 50 μM NBD1ΔF508, 350 μM ATP): abrogates the inhibitory efficacy of the ΔF508 peptide
